# A selection: hits, their analogues and other compounds. The true share with any hit is near 2.1%.
# APJ antag: antagonists of human apelin receptor APJ, primary screen, CHO-K1 cells, beta-arrestin complementation, luminescence; P35414; inhibition, % at 20 µM; hit rate 0.32% among 330,000; AID 2521, 2010;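 active = inhibition above about 40% at 20 µM, limit read from the data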;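 also: cells challenged with 10 nM apelin-13 agonist together with compound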
# HTR2A ag: mouse Htr2a agonists via beta-arrestin recruitment, primary screen, cell-based, luminescence; AID 624169, 2012; 5-hydroxytryptamine receptor 2A (Mus musculus), P35363; hit rate 0.66% among 360,000; CHO-K1 mHTR2A beta-arrestin complementation; percent of 30 µM serotonin response; activation, % at 7.6 µM;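 active = activation above a run cutoff, the mean activation of all tested compounds plus 3 SD, cut at about 14% in these data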
# APJ agonist: agonists of human apelin receptor APJ, primary screen, CHO-K1 cells, PathHunter beta-arrestin, luminescence | P35414 | 0% DMSO wells, 100% apelin | activation, % at 20 µM | hit rate 0.11% among 330,000 | AID 2520, 2010;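 active = activation more than six SD over the plate average, tested at 20 µM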
#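 Material: CHO-K1 APJ beta-arrestin complementation cell line; Input: cell density 1000 per well; Incubation: compound stimulation 90 min at 25 °C, detection 60 min; Signal: luminescence from split beta-galactosidase complementation, Galacton Star/Emerald II substrate; Controls: DMSO-only wells as negative, 10 nM Apelin-13 as positive control.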
# CCR6 antagonist: CCR6 receptor antagonists, primary screen, cell-based, CHO-K1, luminescence, beta-arrestin, uHTS; CHO-K1 CCR6 PathHunter beta-arrestin, CCL20-stimulated; inhibition, % at 20 µM; hit rate 0.49% among 340,000; AID 493098, 2011;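 active = compounds whose inhibition of the agonist-driven luminescence signal at 20 µM reaches about 50%, limit read from the data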;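 also: cells stimulated with CCL20 at 14 nM final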
# Target sequence (P51684 whole entry, looked up): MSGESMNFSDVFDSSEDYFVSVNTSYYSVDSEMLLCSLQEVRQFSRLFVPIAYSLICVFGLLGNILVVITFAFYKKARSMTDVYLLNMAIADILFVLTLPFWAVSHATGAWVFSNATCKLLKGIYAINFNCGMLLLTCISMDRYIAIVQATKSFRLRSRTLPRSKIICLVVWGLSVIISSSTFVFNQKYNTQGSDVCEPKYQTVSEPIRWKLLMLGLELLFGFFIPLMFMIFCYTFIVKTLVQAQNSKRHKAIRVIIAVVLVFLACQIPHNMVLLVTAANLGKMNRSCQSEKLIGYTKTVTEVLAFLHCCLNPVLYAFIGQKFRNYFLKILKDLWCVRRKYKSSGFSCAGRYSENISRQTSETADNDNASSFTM
# CXCR6 inh: CXCR6 receptor inhibitors, primary screen, cell-based, beta-arrestin, luminescence, CHO-K1 PathHunter, 1536-well | hit rate 0.36% among 360,000 | inhibition, % at 20 µM | C-X-C chemokine receptor type 6 (Homo sapiens), O00574; in the data active = inhibition above about 34%, passing the limit was not always enough;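 also: antagonist mode with CXCL16 agonist at 10 nM final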
# EBI2 block: EBI2 receptor antagonists, beta-arrestin recruitment, primary screen, cell-based, luminescence, 7a,25-OHC stimulation, uHTS; 7a,25-OHC stimulated; inhibition, % at 5 µM; hit rate 0.81% among 360,000; in the data active = inhibition above about 38%;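 also: enzyme fragment complementation signal reports receptor beta-arrestin coupling in cells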
# MOR ag counter: OPRM1 agonists via beta-arrestin recruitment, confirmation, counter-screen for mouse HTR2A agonist project, cell-based, luminescence, single concentration. shares compounds with HTR2A ag. U2OS OPRM1 beta-arrestin PathHunter; DMSO 0%, DAMGO 9.3 µM 100%. activation, % at 9.3 µM. hit rate 5.3% among 2,300. AID 624380, 2012;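 active = mean activation above the mean of DMSO-only wells plus 3 SD, cut at about 0.5% in these data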
# HTR2A ag conf: mouse HTR2A agonists, beta-arrestin recruitment, confirmation, cell-based, luminescence, CHO-K1 PathHunter, triplicate | shares compounds with HTR2A ag | activation, % at 7.6 µM | hit rate 19% among 2,300 | DMSO 0%, 30 µM serotonin 100%;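 active = mean activation across triplicates above the hit threshold derived in the original primary screen, cut at about 15% in these data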
# A number is an active result; 0 = inactive; - = no result shown.
SMILES,APJ antag,HTR2A ag,APJ agonist,CCR6 antagonist,CXCR6 inh,EBI2 block,MOR ag counter,HTR2A ag conf
Cc1nnc(SCc2cc(=O)n3[nH]cnc3n2)s1,0,0,0,0,0,0,-,-
Cn1c(Cn2c(=O)sc3ccccc32)nnc1SCC(=O)Nc1ccccc1,0,20,0,0,0,0,0,0
CNc1ccc(C(=O)c2ccccc2C(=O)O)cc1[N+](=O)[O-],0,19,0,0,0,0,0,0
CCCCCC1C(=O)C[C@@H]2CCN3C(=O)CCC[C@H]1[C@H]23 (some centres undefined),-,17,-,0,0,0,0,0
Fc1ccc(F)c(CN2CCN(c3ncccn3)CC2)c1,0,44,0,0,0,0,0,101
Cc1nc(NC(=O)c2ccco2)sc1C(=O)O,-,19,-,0,0,0,0,0
Cc1[nH]n(-c2ccccc2)c(=O)c1N=Nc1ccccc1C(=O)O,0,18,0,0,0,0,0,0
C=CCN(C(=O)CCC(=O)Nc1cc(C)on1)C(C(=O)NC1CCCC1)c1ccc(Cl)cc1 (centres undefined),0,0,0,0,0,0,-,-
Cc1csc2c(N3CCN(C(=O)NC(C)(C)C)CC3)ncnc12,0,41,0,0,0,0,0,0
CCn1ncc(Cl)c1C(=O)NC(=S)Nc1c(C)cc(C)cc1[N+](=O)[O-],0,0,0,0,0,0,-,-
COc1ccc(/C(N)=N/OC(=O)C2CCC(=O)N2S(=O)(=O)c2ccc(C)cc2)cc1OC (centres undefined),0,0,0,0,0,0,-,-
COc1ccc(CN(Cc2cc3cc(C)ccc3[nH]c2=O)C(=O)N(C)C)cc1,0,0,0,0,0,0,-,-
CC(C)c1ccc(NCCC(=O)c2ccc(Br)cc2)cc1,0,0,0,0,0,0,-,-
COC(=O)c1cc(NC(=O)c2cc3ccccc3o2)cc(C(=O)OC)c1,0,0,0,0,0,0,-,-
O=C(COC(=O)c1ccccc1)c1ccc(S(=O)(=O)N2CCCCC2)cc1,0,0,0,0,0,0,-,-
O=C(NCCOc1ccccc1F)c1cccc(S(=O)(=O)N2CCN(c3ccccc3)CC2)c1,0,0,0,0,0,0,-,-
O=c1cc(C(F)(F)F)[nH]c2ccc(C(F)(F)F)cc12,0,26,0,0,0,0,0,0
Cc1ccc([C@@H]2CC=C(C(=O)O)[C@H](c3ccc(C(C)(C)C)cc3)N2S(=O)(=O)c2ccc(C)cc2)cc1,0,24,0,0,0,0,0,0
Fc1ccc(CN2CCN(c3ncccn3)CC2)cc1,0,23,0,0,0,0,1.3,142
CC(O)CCC(=O)NCCNC(=O)CCC(C)O (centres undefined),0,20,0,0,0,0,0,0
CCOc1ccc(C(=O)Nc2c3c(nn2-c2cccc(C)c2C)CS(=O)C3)cc1 (centres undefined),0,17.2,0,0,0,0,0,0
Cc1cc(O)c2c(CN3CCN(Cc4ccccc4)CC3)cc(=O)oc2c1,0,20,0,0,0,0,0,18
CCOC(=O)c1ccc(-n2c(=O)[nH]c3ccccc3c2=O)cc1,0,0,0,0,0,0,-,-
COc1ccc(CNC(=O)N2CCN(c3cccc(C)c3C)CC2)cc1OC,0,0,0,0,0,0,-,-
C/C=C/c1ccc(OCC(=O)Nc2cc(OC)c(OC)c(OC)c2)c(OC)c1,0,0,0,0,0,0,-,-
SMILES,APJ antag,HTR2A ag,APJ agonist,CCR6 antagonist,CXCR6 inh,EBI2 block,MOR ag counter,HTR2A ag conf
O=C(Nc1ccc2ccccc2n1)c1ccccc1Cl,0,0,0,0,0,0,-,-
COc1cccc(-c2nc(CN3CCN(C(=O)c4ccco4)CC3)c(C)o2)c1OC,-,15,-,-,0,0,0,43
C#CCOCCOCCOCCNc1nc(N2CCOCC2)nc(N2CCN(C(=O)CCCCCCCCCCNC(=O)[C@@H](CCC(=O)O)n3cc(CCCCCN)nn3)CC2)n1,0,15,0,0,0,0,0,0
CN(Cc1ccco1)S(=O)(=O)c1nnc(NC(=O)c2ccccc2Cl)s1,0,18.3,0,0,0,0,0,0
CC(=O)C1=C(C)NC(=O)NC1c1ccc(Cl)cc1 (centres undefined),0,17.3,0,0,0,0,0,0
CN(c1ccc(C(=O)N2CCN(Cc3ccccc3)CC2)cc1)S(=O)(=O)c1ccc(Cl)cc1,0,15,0,0,0,0,0,64
CC1=C(C(=O)N(C)C)CC(CC(=O)NC2CCCCC2)C(=O)N1CCCN1CCCC1=O (centres undefined),-,16,-,-,0,0,0,0
COc1ccccc1NC(=O)Nc1nc(C(N)Cc2ccc(C(F)(F)F)cc2)cs1 (centres undefined),-,0,-,-,0,0,-,-
CCCCOC(=O)c1ccc(OC(=O)c2cccnc2)cc1,0,0,0,0,0,0,-,-
CCOC(=O)C1CCCN(S(=O)(=O)c2ccc(OC)cc2)C1 (centres undefined),0,24,0,0,0,0,0,0
COc1ccc(OC)c(CN2CCN(C(=O)c3cccs3)CC2)c1,0,33,0,0,0,0,0.8,91
COc1cccc(C(=O)Nc2nc(-c3ccc4c(c3)OCO4)cs2)c1,0,16.3,0,0,0,0,0,0
COc1ccc(/C=N/NC(=O)NC23CC4CC(CC(C4)C2)C3)c(OC)c1,0,0,0,0,0,0,-,-
CC1=CC=CN2CC(O)CN=C12 (centres undefined),0,28.4,0,0,0,0,0,0
CC1(C)CC(O)CC(C)(C)N1CC(O)COCCOc1ccc(Br)cc1 (centres undefined),0,0,0,0,0,0,-,-
Cc1cc(N2CCN(c3nc4ccccc4s3)CC2)n2ncnc2n1,0,22,0,0,0,0,0,0
CN(CC(=O)Nc1ccc2c(c1)OCCO2)CC(=O)Nc1ccc(F)c(F)c1F,0,0,0,0,0,0,-,-
CCN(CC)c1ccc(/C=N/n2c(-c3ccccc3Br)n[nH]c2=S)cc1,0,0,0,0,0,0,-,-
Cc1cc(C(=O)Nc2cccnc2)no1,0,0,0,0,0,0,-,-
